Laboratory results: ChEMBL document CHEMBL5058577, “EUbOPEN Chemogenomics Library 2 (Multiplex)” (2022)

System: Fibroblast
Experiment: Multiplex assay against human fibroblast
Type: toxicity, cell-based
How it was run: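 Per cents of healthy-nucleus cells form the tubulin, mitochondrial-mass and membrane-permeability phenotype values. Live cells were stained at seeding with Hoechst33342, BioTracker Green Microtubule Cytoskeleton Dye, MitoTracker Red and Annexin V Alexa Fluor 680. After compound addition they were imaged on a CQ1 microscope at 37°C and 5% CO2, and CellPathfinder machine-learning gating split them into Hoechst high-intensity objects or normal cells, normal cells into healthy, pyknosed or fragmented nuclei, and pyknosed cells into mitotic or apoptotic.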

[1] = 12 h, 1 µM, compound concentration 1 uM, replicate 1
[2] = 12 h, 1 µM, compound concentration 1 uM, replicate 2
[3] = 12 h, 10 µM, compound concentration 10 uM, replicate 1
[4] = 12 h, 10 µM, compound concentration 10 uM, replicate 2
[5] = 24 h, 1 µM, compound concentration 1 uM, replicate 1
[6] = 24 h, 1 µM, compound concentration 1 uM, replicate 2
[7] = 24 h, 10 µM, compound concentration 10 uM, replicate 1
[8] = 24 h, 10 µM, compound concentration 10 uM, replicate 2
[9] = 48 h, 1 µM, compound concentration 1 uM, replicate 1
[10] = 48 h, 1 µM, compound concentration 1 uM, replicate 2
[11] = 48 h, 10 µM, compound concentration 10 uM, replicate 1
[12] = 48 h, 10 µM, compound concentration 10 uM, replicate 2

With `COc1cccc2c1c(NS(=O)(=O)c1ccc(Cl)s1)nn2Cc1cccc(CNC(=O)C(C)(C)O)c1` the “Population Apoptotic (%)” value [1] was 43%, the “Population Fragmented Nuclei (%)” value [1] was 16% and the “Population Healthy Nuclei (%)” value [1] was 66%. For the same compound, the “Population Hoechst High Intensity Objects (%)” value [1] was 0%, the “Population Membrane Permeable-Phenotype (%)” value [1] was 1% and the “Population Mitochondria Different-Phenotype (%)” value [1] was 2%. The “Population Mitotic Cells (%)” value [1] was 56%, the “Population Normal (%)” value [1] was 99% and the “Population Pyknosed Nuclei (%)” value [1] was 17%. The “Population Tubulin-Different-Phenotype (%)” value [1] was 27%, the “Total Cell Count” value [1] was 134 and the “Population Apoptotic (%)” value [2] was 33%. For the same compound, the “Population Fragmented Nuclei (%)” value [2] was 26%, the “Population Healthy Nuclei (%)” value [2] was 54% and the “Population Membrane Permeable-Phenotype (%)” value [2] was 4%. For the same compound, the “Population Mitochondria Different-Phenotype (%)” value [2] was 1%, the “Population Mitotic Cells (%)” value [2] was 66% and the “Population Normal (%)” value [2] was 100%. The “Population Pyknosed Nuclei (%)” value [2] was 18%, the “Population Tubulin-Different-Phenotype (%)” value [2] was 18% and the “Total Cell Count” value [2] was 112. For the same compound, the “Population Apoptotic (%)” value [3] was 42%, the “Population Fragmented Nuclei (%)” value [3] was 13% and the “Population Healthy Nuclei (%)” value [3] was 72%. The “Population Hoechst High Intensity Objects (%)” value [3] was 2%, the “Population Membrane Permeable-Phenotype (%)” value [3] was 1% and the “Population Mitochondria Different-Phenotype (%)” value [3] was 11%. The “Population Mitotic Cells (%)” value [3] was 57%, the “Population Normal (%)” value [3] was 97% and the “Population Pyknosed Nuclei (%)” value [3] was 13%. The “Population Tubulin-Different-Phenotype (%)” value [3] was 37%, the “Total Cell Count” value [3] was 211 and the “Population Apoptotic (%)” value [4] was 41%. The “Population Fragmented Nuclei (%)” value [4] was 24%, the “Population Healthy Nuclei (%)” value [4] was 55% and the “Population Hoechst High Intensity Objects (%)” value [4] was 7%. The “Population Membrane Permeable-Phenotype (%)” value [4] was 7%, the “Population Mitochondria Different-Phenotype (%)” value [4] was 4% and the “Population Mitotic Cells (%)” value [4] was 58%. The “Population Normal (%)” value [4] was 92%, the “Population Pyknosed Nuclei (%)” value [4] was 19% and the “Population Tubulin-Different-Phenotype (%)” value [4] was 55%. The “Total Cell Count” value [4] was 174, the “Population Apoptotic (%)” value [5] was 55% and the “Population Fragmented Nuclei (%)” value [5] was 19%. For the same compound, the “Population Healthy Nuclei (%)” value [5] was 68%, the “Population Hoechst High Intensity Objects (%)” value [5] was 2% and the “Population Membrane Permeable-Phenotype (%)” value [5] was 2%. For the same compound, the “Population Mitochondria Different-Phenotype (%)” value [5] was 3%, the “Population Mitotic Cells (%)” value [5] was 44% and the “Population Normal (%)” value [5] was 97%. For the same compound, the “Population Pyknosed Nuclei (%)” value [5] was 12%, the “Population Tubulin-Different-Phenotype (%)” value [5] was 28% and the “Total Cell Count” value [5] was 144. The “Population Apoptotic (%)” value [6] was 50%, the “Population Fragmented Nuclei (%)” value [6] was 28% and the “Population Healthy Nuclei (%)” value [6] was 49%. For the same compound, the “Population Hoechst High Intensity Objects (%)” value [6] was 1%, the “Population Membrane Permeable-Phenotype (%)” value [6] was 7% and the “Population Mitochondria Different-Phenotype (%)” value [6] was 5%. The “Population Mitotic Cells (%)” value [6] was 50%, the “Population Normal (%)” value [6] was 98% and the “Population Pyknosed Nuclei (%)” value [6] was 22%. For the same compound, the “Population Tubulin-Different-Phenotype (%)” value [6] was 35%, the “Total Cell Count” value [6] was 110 and the “Population Apoptotic (%)” value [7] was 48%. The “Population Fragmented Nuclei (%)” value [7] was 11%, the “Population Healthy Nuclei (%)” value [7] was 74% and the “Population Hoechst High Intensity Objects (%)” value [7] was 2%. The “Population Membrane Permeable-Phenotype (%)” value [7] was 1%, the “Population Mitochondria Different-Phenotype (%)” value [7] was 7% and the “Population Mitotic Cells (%)” value [7] was 52%. The “Population Normal (%)” value [7] was 97%, the “Population Pyknosed Nuclei (%)” value [7] was 13% and the “Population Tubulin-Different-Phenotype (%)” value [7] was 30%. For the same compound, the “Total Cell Count” value [7] was 190, the “Population Apoptotic (%)” value [8] was 50% and the “Population Fragmented Nuclei (%)” value [8] was 22%. For the same compound, the “Population Healthy Nuclei (%)” value [8] was 55%, the “Population Hoechst High Intensity Objects (%)” value [8] was 8% and the “Population Membrane Permeable-Phenotype (%)” value [8] was 6%. For the same compound, the “Population Mitochondria Different-Phenotype (%)” value [8] was 2%, the “Population Mitotic Cells (%)” value [8] was 50% and the “Population Normal (%)” value [8] was 92%. The “Population Pyknosed Nuclei (%)” value [8] was 22%, the “Population Tubulin-Different-Phenotype (%)” value [8] was 48% and the “Total Cell Count” value [8] was 175. For the same compound, the “Population Apoptotic (%)” value [9] was 62%, the “Population Fragmented Nuclei (%)” value [9] was 21% and the “Population Healthy Nuclei (%)” value [9] was 66%. For the same compound, the “Population Hoechst High Intensity Objects (%)” value [9] was 5%, the “Population Membrane Permeable-Phenotype (%)” value [9] was 1% and the “Population Mitochondria Different-Phenotype (%)” value [9] was 5%. The “Population Mitotic Cells (%)” value [9] was 37%, the “Population Normal (%)” value [9] was 94% and the “Population Pyknosed Nuclei (%)” value [9] was 12%. For the same compound, the “Population Tubulin-Different-Phenotype (%)” value [9] was 30%, the “Total Cell Count” value [9] was 135 and the “Population Apoptotic (%)” value [10] was 75%. For the same compound, the “Population Fragmented Nuclei (%)” value [10] was 26%, the “Population Healthy Nuclei (%)” value [10] was 60% and the “Population Hoechst High Intensity Objects (%)” value [10] was 2%. The “Population Membrane Permeable-Phenotype (%)” value [10] was 8%, the “Population Mitochondria Different-Phenotype (%)” value [10] was 3% and the “Population Mitotic Cells (%)” value [10] was 25%. The “Population Normal (%)” value [10] was 97%, the “Population Tubulin-Different-Phenotype (%)” value [10] was 55% and the “Total Cell Count” value [10] was 99. For the same compound, the “Population Apoptotic (%)” value [11] was 63%, the “Population Fragmented Nuclei (%)” value [11] was 13% and the “Population Healthy Nuclei (%)” value [11] was 73%. The “Population Hoechst High Intensity Objects (%)” value [11] was 5%, the “Population Membrane Permeable-Phenotype (%)” value [11] was 3% and the “Population Mitochondria Different-Phenotype (%)” value [11] was 10%. For the same compound, the “Population Mitotic Cells (%)” value [11] was 36%, the “Population Normal (%)” value [11] was 94% and the “Population Pyknosed Nuclei (%)” value [11] was 12%. The “Population Tubulin-Different-Phenotype (%)” value [11] was 40%, the “Total Cell Count” value [11] was 187 and the “Population Apoptotic (%)” value [12] was 51%. For the same compound, the “Population Fragmented Nuclei (%)” value [12] was 33%, the “Population Healthy Nuclei (%)” value [12] was 49% and the “Population Hoechst High Intensity Objects (%)” value [12] was 6%. For the same compound, the “Population Mitochondria Different-Phenotype (%)” value [12] was 4%, the “Population Mitotic Cells (%)” value [12] was 48% and the “Population Normal (%)” value [12] was 93%. The “Population Pyknosed Nuclei (%)” value [12] was 17% and the “Population Tubulin-Different-Phenotype (%)” value [12] was 43%.
